Assay results taken from ChEMBL document CHEMBL1821661, “Design, synthesis, and biological evaluation of pyrazolopyrimidine-sulfonamides as potent multiple-mitotic kinase (MMK) inhibitors (part I)” (Bioorg Med Chem Lett, 2011).

Experiments:
[1] = target: T1, Aurora kinase A (Homo sapiens, UniProt O14965); experiment: Inhibition of Aurora kinase A assessed as phosphorylation of Lats2 substrate at […] by FRET assay
T1 sequence (O14965 whole entry): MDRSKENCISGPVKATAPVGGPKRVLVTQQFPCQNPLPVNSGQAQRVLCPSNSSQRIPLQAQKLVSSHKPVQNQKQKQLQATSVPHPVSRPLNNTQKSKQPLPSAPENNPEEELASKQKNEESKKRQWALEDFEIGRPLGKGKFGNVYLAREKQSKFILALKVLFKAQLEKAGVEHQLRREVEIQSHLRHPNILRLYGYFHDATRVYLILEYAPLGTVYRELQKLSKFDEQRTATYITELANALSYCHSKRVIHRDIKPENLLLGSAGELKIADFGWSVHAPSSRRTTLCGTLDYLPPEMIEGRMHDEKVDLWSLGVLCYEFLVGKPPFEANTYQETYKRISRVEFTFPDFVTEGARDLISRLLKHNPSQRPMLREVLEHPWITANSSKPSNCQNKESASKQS

[2] = tested on: HCT-116; experiment: Cytotoxicity against human HCT116 cells assessed as growth inhibition at 0.01 to 10 uM after 5 days by MTS assay; assay type: functional, cell-based; conditions: HCT-116, 120 h
[3] = tested on: K562; experiment: Cell cycle arrest in human K562 cells assessed as accumulation of cells at G2/M phase after 24 hrs using propidium iodide by flow cytometry; assay type: functional, cell-based; conditions: K562, 24 h, read-out: IC50
Outline: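 2 × 10⁴ K562 cells were exposed to varying compound concentrations for 24 h. Cells were stained with propidium iodide (50 µg/ml) in PBS containing 1% sodium citrate and 0.1% Triton X-100, and 5000 events were collected by flow cytometry. Cycle data were modelled by the Watson method. The minimum arrest concentration was taken where the G2:M peak ratio exceeded 1.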

[4] = target: Cyclin-dependent kinase 1/cyclin B1 (Homo sapiens, UniProt P06493); experiment: Inhibition of CDK1/Cyclin B assessed as phosphorylation of Z-lyte Peptide at […] by FRET assay; assay type: protein-complex assay
Outline: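 Z-lyte FRET kinase assay. Kinase was at 3 nM final with a coumarin/fluorescein-labelled synthetic peptide substrate and ATP. Development-step cleavage of non-phosphorylated peptide disrupts FRET. % phosphorylation was calculated from the coumarin:fluorescein emission ratio, read at 445–520 nm. EC50s were obtained by curve fitting.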

[5] = Hepatic blood flow in rat liver microsomes assessed as compound remaining at 1.0 uM pre incubated for 5 mins at pH 7.4 by LC/MS/MS analysis; assay type: ADME, Microsome; conditions: read-out: QH
Outline: (§1)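 Liver microsomes at 1 mg/mL protein in 50 mM potassium phosphate, pH 7.4, with 2.5 mM NADPH. Compound was used at 1.0 µM final and pre-incubated 5 min at 37 °C before NADPH started the reaction. Samples were taken at 0, 5 and 30 min, quenched in acetonitrile, and filtered. Results are expressed as %Q_h (hepatic blood flow).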

[6] = Hepatic blood flow in mouse liver microsomes assessed as compound remaining at 1.0 uM pre incubated for 5 mins at pH 7.4 by LC/MS/MS analysis; assay type: ADME, Microsome; conditions: read-out: QH; outline: as §1
[7] = tested on: HCT-116; experiment: Antitumor activity against human HCT116 cells xenografted in nu/nu mouse assessed as tumor growth inhibition at 15 to 30 mg/kg, ip for 21 days relative to control; assay type: functional; conditions: dose mg/kg 15-30, route intraperitoneal
[8] = Efflux ratio of permeability in human Caco2 cells; assay type: ADME, cell-based; conditions: Caco-2
Outline: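 Caco-2 bidirectional transport, passage 25–50, in HBSS/25 mM HEPES/1% DMSO after a 30 min pre-incubation at 37 °C. Compound was dosed apically (A–B) or basolaterally (B–A) and incubated 2 h at 37 °C with gentle shaking.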

[9] = Hepatic blood flow in human liver microsomes assessed as compound remaining at 1.0 uM pre incubated for 5 mins at pH 7.4 by LC/MS/MS analysis; assay type: ADME, Microsome; conditions: read-out: QH; outline: as §1
[10] = target: Cytochrome P450 2C19 (Homo sapiens, UniProt P33261); experiment: Inhibition of CYP2C19; assay type: ADME
[11] = Apparent permeability from apical to basolateral side of the human Caco2 cells after 2 hrs; assay type: ADME, cell-based; conditions: Caco-2
Outline: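 Caco-2 cells, passage 25–50, were grown on transwell inserts. They were washed and pre-incubated 30 min at 37 °C in HBSS with 25 mM HEPES and 1% DMSO. Compound was added to the apical chamber and apical-to-basolateral transport was measured after 2 h at 37 °C with gentle shaking.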

[12] = target: T2, Cytochrome P450 3A4 (Homo sapiens, UniProt P08684); experiment: Inhibition of CYP3A4 using a fluorescent probe 7-benzyloxyquinoline; assay type: ADME
[13] = target: Cytochrome P450 2D6 (Homo sapiens, UniProt P10635); experiment: Inhibition of CYP2D6 using a fluorescent probe 3-[2-(N,N-diethyl-N-methylamino)ethyl]-7-methoxy-4methylcoumarin; assay type: ADME
Outline: (§2)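 Fluorescent-probe CYP inhibition assay. Probes: 7-methoxy-4-trifluoromethylcoumarin for 2C9; 3-[2-(N,N-diethyl-N-methylamino)ethyl]-7-methoxy-4-methylcoumarin for 2D6.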

[14] = target: T3, Cytochrome P450 1A2 (Homo sapiens, UniProt P05177); experiment: Inhibition of CYP1A2; assay type: ADME
T3 sequence (P05177 whole entry): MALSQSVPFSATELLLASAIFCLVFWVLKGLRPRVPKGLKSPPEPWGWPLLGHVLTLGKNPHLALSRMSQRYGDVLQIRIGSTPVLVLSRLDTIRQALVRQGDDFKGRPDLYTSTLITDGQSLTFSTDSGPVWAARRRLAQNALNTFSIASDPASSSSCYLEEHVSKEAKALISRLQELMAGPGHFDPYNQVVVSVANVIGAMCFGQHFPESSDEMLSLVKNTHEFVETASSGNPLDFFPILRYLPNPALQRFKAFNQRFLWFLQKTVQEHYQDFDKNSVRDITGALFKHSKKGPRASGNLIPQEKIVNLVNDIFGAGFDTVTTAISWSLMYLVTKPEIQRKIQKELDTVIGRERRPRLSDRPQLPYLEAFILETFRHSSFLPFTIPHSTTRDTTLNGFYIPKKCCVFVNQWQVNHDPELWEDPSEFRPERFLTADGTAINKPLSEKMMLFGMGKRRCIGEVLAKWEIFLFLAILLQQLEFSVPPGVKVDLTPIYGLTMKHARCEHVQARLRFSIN

[15] = target: hERG (KCNH2) (Homo sapiens, UniProt Q12809); experiment: Inhibition of human ERG up to 10 uM by patch clamp method
[16] = target: Cytochrome P450 2C9 (Homo sapiens, UniProt P11712); experiment: Inhibition of CYP2C9 using a fluorescent probe 7-methoxy-4-trifluoromethylcoumarin; assay type: ADME; outline: as §2
[17] = target: T2, Cytochrome P450 3A4; experiment: Inhibition of CYP3A4 using a fluorescent probe 7-benzyloxy-4(trifluoromethyl)-coumarin; assay type: ADME
[18] = tested on: Mus musculus; experiment: Toxicity in nu/nu mouse xenografted with human HCT116 cells assessed as change in body weight at 15 to 30 mg/kg, […]; assay type: organism-based, HCT-116; set-up: dose 15-30 mg/kg, route intraperitoneal; conditions: in vivo, ip, 504 h

Cyclin-dependent kinase 1/cyclin B1, sequence (P06493 whole entry): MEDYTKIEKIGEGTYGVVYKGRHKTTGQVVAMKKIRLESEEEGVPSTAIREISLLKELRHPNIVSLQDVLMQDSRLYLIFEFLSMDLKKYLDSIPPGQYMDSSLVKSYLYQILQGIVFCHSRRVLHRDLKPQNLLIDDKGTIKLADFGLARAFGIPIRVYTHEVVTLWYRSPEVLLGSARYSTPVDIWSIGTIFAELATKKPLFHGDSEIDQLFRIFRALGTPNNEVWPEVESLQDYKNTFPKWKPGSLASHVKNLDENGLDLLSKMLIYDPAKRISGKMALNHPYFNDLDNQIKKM
Cyclin-dependent kinase 1/cyclin B1, sequence (P14635 whole entry, further chain): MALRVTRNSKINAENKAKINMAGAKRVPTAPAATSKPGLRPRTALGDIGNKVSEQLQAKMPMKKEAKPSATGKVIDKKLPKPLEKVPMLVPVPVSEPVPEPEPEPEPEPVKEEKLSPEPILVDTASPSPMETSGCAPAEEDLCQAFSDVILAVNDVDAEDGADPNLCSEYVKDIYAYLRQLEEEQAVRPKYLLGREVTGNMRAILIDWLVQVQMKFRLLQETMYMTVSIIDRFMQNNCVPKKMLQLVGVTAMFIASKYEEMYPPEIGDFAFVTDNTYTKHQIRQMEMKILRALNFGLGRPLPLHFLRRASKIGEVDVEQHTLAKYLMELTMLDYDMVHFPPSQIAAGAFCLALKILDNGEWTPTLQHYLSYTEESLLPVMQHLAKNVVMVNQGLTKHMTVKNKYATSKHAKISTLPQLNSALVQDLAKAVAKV
T2 sequence (P08684 whole entry): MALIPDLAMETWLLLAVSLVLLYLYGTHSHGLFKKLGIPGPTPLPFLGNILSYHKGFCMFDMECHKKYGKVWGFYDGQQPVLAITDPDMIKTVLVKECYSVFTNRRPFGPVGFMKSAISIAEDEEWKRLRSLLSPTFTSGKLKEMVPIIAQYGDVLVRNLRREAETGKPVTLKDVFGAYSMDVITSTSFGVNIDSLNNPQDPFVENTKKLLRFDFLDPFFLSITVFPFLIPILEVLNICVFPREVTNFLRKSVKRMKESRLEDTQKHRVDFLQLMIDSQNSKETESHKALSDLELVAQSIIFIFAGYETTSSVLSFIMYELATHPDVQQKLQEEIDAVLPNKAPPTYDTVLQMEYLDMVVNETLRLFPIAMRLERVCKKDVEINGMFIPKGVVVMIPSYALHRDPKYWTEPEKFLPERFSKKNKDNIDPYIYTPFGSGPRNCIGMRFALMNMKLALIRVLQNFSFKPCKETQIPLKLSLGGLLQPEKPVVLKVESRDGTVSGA
Cytochrome P450 2C9, sequence (P11712 whole entry): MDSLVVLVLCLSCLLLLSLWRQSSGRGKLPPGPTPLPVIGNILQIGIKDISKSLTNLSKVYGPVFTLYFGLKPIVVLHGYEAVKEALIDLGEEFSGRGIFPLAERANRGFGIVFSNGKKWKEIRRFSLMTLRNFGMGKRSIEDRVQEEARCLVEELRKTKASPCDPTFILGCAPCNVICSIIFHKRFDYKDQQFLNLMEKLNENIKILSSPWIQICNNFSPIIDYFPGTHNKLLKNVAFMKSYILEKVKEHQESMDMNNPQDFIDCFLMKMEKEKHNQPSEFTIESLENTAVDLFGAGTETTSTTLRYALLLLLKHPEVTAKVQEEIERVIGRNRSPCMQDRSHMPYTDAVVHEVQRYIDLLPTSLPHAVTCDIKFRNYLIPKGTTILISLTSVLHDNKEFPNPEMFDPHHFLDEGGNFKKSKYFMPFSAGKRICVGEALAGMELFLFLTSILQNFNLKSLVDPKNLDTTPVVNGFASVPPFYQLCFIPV
Cytochrome P450 2D6, sequence (P10635 whole entry): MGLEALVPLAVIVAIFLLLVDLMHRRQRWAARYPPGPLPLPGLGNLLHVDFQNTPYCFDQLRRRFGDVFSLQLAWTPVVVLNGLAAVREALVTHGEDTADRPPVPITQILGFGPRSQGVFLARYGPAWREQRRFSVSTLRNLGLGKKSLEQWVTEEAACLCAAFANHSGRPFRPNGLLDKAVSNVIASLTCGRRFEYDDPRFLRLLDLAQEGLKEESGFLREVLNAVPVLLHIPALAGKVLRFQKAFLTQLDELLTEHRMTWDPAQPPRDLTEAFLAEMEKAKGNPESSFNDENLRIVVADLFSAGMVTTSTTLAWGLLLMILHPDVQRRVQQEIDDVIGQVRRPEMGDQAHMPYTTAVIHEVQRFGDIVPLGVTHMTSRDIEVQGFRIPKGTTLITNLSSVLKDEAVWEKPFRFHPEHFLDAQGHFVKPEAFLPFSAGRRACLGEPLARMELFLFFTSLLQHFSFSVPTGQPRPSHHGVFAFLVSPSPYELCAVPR
Cytochrome P450 2C19, sequence (P33261 whole entry): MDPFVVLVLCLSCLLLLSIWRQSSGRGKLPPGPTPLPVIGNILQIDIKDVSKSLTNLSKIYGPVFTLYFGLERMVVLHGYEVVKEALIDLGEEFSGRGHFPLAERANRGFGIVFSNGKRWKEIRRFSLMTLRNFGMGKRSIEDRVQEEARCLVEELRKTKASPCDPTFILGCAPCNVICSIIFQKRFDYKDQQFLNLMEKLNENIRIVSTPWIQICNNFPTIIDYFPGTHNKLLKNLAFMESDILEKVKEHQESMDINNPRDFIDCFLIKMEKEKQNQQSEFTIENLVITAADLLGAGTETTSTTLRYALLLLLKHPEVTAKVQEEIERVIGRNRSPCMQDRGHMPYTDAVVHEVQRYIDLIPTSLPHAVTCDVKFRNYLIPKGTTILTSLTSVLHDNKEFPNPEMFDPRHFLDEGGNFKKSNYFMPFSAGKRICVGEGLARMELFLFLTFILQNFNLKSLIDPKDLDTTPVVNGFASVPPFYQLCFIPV
hERG (KCNH2), sequence (Q12809 whole entry): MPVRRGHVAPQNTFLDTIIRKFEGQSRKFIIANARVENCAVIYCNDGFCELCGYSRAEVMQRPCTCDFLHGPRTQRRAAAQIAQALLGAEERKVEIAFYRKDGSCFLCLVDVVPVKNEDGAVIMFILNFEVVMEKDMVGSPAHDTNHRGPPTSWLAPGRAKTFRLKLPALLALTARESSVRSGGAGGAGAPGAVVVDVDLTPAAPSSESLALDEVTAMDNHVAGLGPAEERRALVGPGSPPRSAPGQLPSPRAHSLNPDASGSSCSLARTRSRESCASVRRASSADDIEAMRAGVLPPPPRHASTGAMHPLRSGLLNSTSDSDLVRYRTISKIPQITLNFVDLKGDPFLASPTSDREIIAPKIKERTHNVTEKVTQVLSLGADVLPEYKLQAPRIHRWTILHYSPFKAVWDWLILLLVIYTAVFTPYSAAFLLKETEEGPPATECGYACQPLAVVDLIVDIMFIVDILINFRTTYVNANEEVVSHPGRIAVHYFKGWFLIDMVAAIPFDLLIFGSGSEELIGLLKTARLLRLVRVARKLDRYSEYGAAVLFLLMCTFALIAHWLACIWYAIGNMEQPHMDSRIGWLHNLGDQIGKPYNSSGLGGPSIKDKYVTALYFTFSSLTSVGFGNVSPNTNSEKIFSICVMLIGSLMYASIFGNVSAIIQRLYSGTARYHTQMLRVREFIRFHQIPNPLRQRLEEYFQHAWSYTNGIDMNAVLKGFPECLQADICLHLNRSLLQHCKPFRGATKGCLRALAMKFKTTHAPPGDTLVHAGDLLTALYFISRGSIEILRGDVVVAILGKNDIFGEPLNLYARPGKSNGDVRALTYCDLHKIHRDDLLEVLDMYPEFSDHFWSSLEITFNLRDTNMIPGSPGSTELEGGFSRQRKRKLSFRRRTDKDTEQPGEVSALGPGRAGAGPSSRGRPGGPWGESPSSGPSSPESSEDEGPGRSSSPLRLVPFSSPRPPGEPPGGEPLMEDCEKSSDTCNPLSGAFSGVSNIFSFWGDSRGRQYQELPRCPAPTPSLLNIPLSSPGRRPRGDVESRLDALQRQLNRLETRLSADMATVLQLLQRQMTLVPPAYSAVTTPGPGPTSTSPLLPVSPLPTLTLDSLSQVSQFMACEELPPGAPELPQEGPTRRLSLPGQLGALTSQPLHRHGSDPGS

IC50 [1] [nM] | IC50 [4] [nM] | Compound | IC50 [2] [nM] | Minimum G2/M arrest concentration [3] [nM] | other results
13 | 5 | CS(=O)(=O)N(CCO)c1ccc(Nc2ncc3cnn(C4CCCCCC4)c3n2)cc1 | 77 | 30 | 
14 | 23 | CS(=O)(=O)N(CCN1CCOCC1)c1ccc(Nc2ncc3cnn(C4CCCCCC4)c3n2)cc1 | 160 | 100 | hepatic extraction ratio at 5 min, 1 µM [5]: 0.94; hepatic extraction ratio at 5 min, 1 µM [6]: 0.96; growth inhibition (GI) [7]: 50%; efflux ratio [8]: 1.1; hepatic extraction ratio at 5 min, 1 µM [9]: 0.95; IC50 [10]: 30 nM; Papp A→B at 2 h [11]: 26.5 ×10⁻⁶ cm/s; IC50 [12]: 40 nM; IC50 [13]: > 10000 nM; IC50 [14]: > 10000 nM; inhibition at up to 10 uM [15]: 40%; IC50 [16]: 1 nM; IC50 [17]: 40 nM; Activity [18]: Non-toxic
 | 5 | CS(=O)(=O)N(CCCN1CCOCC1)c1ccc(Nc2ncc3cnn(C4CCCCCC4)c3n2)cc1 | 170 | 100 | 
6 | 6 | CS(=O)(=O)N(CCCO)c1ccc(Nc2ncc3cnn(C4CCCCCC4)c3n2)cc1 | 78 | 100 | 
5 | 90 | CC(C)N(c1ccc(Nc2ncc3cnn(C4CCCCCC4)c3n2)cc1)S(C)(=O)=O | 240 | 300 | 
20 | 5 | CS(=O)(=O)N(CCN)c1ccc(Nc2ncc3cnn(C4CCCCCC4)c3n2)cc1 | 60 | 100 | 
30 | 23 | CS(=O)(=O)N(Cc1ccncc1)c1ccc(Nc2ncc3cnn(C4CCCCCC4)c3n2)cc1 | 250 | 300 | 
9 | 6 | CS(=O)(=O)N(CCCN1CCCCC1)c1ccc(Nc2ncc3cnn(C4CCCCCC4)c3n2)cc1 | 92 | 100 | 
 | 7 | CS(=O)(=O)Nc1ccc(Nc2ncc3cnn(C4CCCCCC4)c3n2)cn1 | 210 | 300 | hepatic extraction ratio at 5 min, 1 µM [5]: 0.3; hepatic extraction ratio at 5 min, 1 µM [6]: 0.33; efflux ratio [8]: 1.5; hepatic extraction ratio at 5 min, 1 µM [9]: 0.39; IC50 [10]: > 10000 nM; Papp A→B at 2 h [11]: 20.1 ×10⁻⁶ cm/s; IC50 [12]: > 10000 nM; IC50 [13]: > 10000 nM; IC50 [14]: > 10000 nM; inhibition at up to 10 uM [15]: 6.5%; IC50 [16]: > 10000 nM; IC50 [17]: > 10000 nM
150 | 31 | CS(=O)(=O)N(CCN1CCOCC1)c1ccc(Nc2ncc3cnn(C4CCCCCC4)c3n2)cn1 | 500 | 2000 | 
350 | 10 | CS(=O)(=O)N(CCN1CCCC1)c1ccc(Nc2ncc3cnn(C4CCCCCC4)c3n2)cn1 | 125 | 1000 | 
260 | 10 | CN(C)CCN(c1ccc(Nc2ncc3cnn(C4CCCCCC4)c3n2)cn1)S(C)(=O)=O | 220 | 300 | 
110 | 4 | CS(=O)(=O)N(CCO)c1ccc(Nc2ncc3cnn(C4CCCCCC4)c3n2)cn1 | 145 | 300 | 
 | 3 | CS(=O)(=O)N(CCN)c1ccc(Nc2ncc3cnn(C4CCCCCC4)c3n2)cn1 | 119 | 300 | 
95 | 13 | CS(=O)(=O)N(Cc1ccncc1)c1ccc(Nc2ncc3cnn(C4CCCCCC4)c3n2)cn1 | 320 | 300 | 
> 10000 | > 10000 | CS(=O)(=O)N(c1ccc(Nc2ncc3cnn(C4CCCCCC4)c3n2)nc1)S(C)(=O)=O |  | > 3000 | 
